Results reported in ChEMBL document CHEMBL2311487, “Total synthesis of bicyclic depsipeptides spiruchostatins C and D and investigation of their histone deacetylase inhibitory and antiproliferative activities” (Eur J Med Chem, 2013).
Values belong to the molecule of their own block, whether it stands above or below them.

How the values were obtained:
Histone deacetylase = test: Inhibition of class 1 HDAC (unknown origin); assay type: protein assay, Homo sapiens
[1] = Selectivity index, ratio of IC50 for mouse HDAC6 to IC50 for human HDAC1
Method in brief: (§1)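 FLAG-tagged HDAC1 or HDAC6 was expressed in cells grown 24 h in DMEM, then lysed in Tris/NaCl/EDTA/NP40 buffer. The enzyme was immunoprecipitated with anti-FLAG M2 and eluted with FLAG peptide. It was incubated with Ac-KGLGK(Ac)-MCA (2 mM stock) and 100 μM DTT at 37 °C for 30 min, then trypsin at 37 °C for 15 min. AMC fluorescence was read. IC50 is the mean±SD of ≥3 curves. The ratios are computed from these IC50s.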

[2] = target: Histone deacetylase 1 (Homo sapiens) (UniProt Q13547); test: Ratio of FK228 IC50 to compound IC50 for human HDAC1 using Ac-KGLGK(Ac)-MCA as substrate after 30 mins by fluorescence assay; method in brief: as §1
[3] = target: Protein deacetylase HDAC6 (Mus musculus, UniProt Q9Z2V5); test: Inhibition of mouse HDAC6 using Ac-KGLGK(Ac)-MCA as substrate after 30 mins by fluorescence assay
PC-3 = test: Growth inhibition of human PC3 cells by sulforhodamine B colorimetric method; assay type: functional
Method in brief: (§2)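 Tested in a human cancer cell line panel. Five concentrations were used per compound, spanning either 10^-10–10^-6 M or 10^-8–10^-4 M. Growth was read by sulforhodamine B colorimetry.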

DU-145 = test: Growth inhibition of human DU145 cells by sulforhodamine B colorimetric method; assay type: functional; method in brief: as §2
MKN-45 = test: Growth inhibition of human MKN45 cells by sulforhodamine B colorimetric method; assay type: functional; method in brief: as §2
MKN-74 = test: Growth inhibition of human MKN74 cells by sulforhodamine B colorimetric method; assay type: functional; method in brief: as §2
MKN-28 = test: Growth inhibition of human MKN28 cells by sulforhodamine B colorimetric method; assay type: functional; method in brief: as §2
MKN-7 = test: Growth inhibition of human MKN7 cells by sulforhodamine B colorimetric method; assay type: functional; method in brief: as §2
St-4 = test: Growth inhibition of human St-4 cells by sulforhodamine B colorimetric method; assay type: functional; method in brief: as §2
[4] = Growth inhibition of human MKN1 cells by sulforhodamine B colorimetric method; assay type: functional; details: MKN-1; method in brief: as §2
[5] = Growth inhibition of human RXF631L cells by sulforhodamine B colorimetric method; assay type: functional; details: RXF 631; method in brief: as §2
ACHN = test: Growth inhibition of human ACHN cells by sulforhodamine B colorimetric method; assay type: functional; method in brief: as §2
SK-OV-3 = test: Growth inhibition of human SKOV3 cells by sulforhodamine B colorimetric method; assay type: functional; method in brief: as §2
OVCAR-5 = test: Growth inhibition of human OVCAR5 cells by sulforhodamine B colorimetric method; assay type: functional; method in brief: as §2
OVCAR-8 = test: Growth inhibition of human OVCAR8 cells by sulforhodamine B colorimetric method; assay type: functional; method in brief: as §2
OVCAR-4 = test: Growth inhibition of human OVCAR4 cells by sulforhodamine B colorimetric method; assay type: functional; method in brief: as §2
LOX IMVI = test: Growth inhibition of human LOXIMVI cells by sulforhodamine B colorimetric method; assay type: functional; method in brief: as §2
OVCAR-3 = test: Growth inhibition of human OVCAR3 cells by sulforhodamine B colorimetric method; assay type: functional; method in brief: as §2
DMS-273 = test: Growth inhibition of human DMS273 cells by sulforhodamine B colorimetric method; assay type: functional; method in brief: as §2
DMS-114 = test: Growth inhibition of human DMS114 cells by sulforhodamine B colorimetric method; assay type: functional; method in brief: as §2
NCI-H460 = test: Growth inhibition of human NCI-H460 cells by sulforhodamine B colorimetric method; assay type: functional; method in brief: as §2
A549 = test: Growth inhibition of human A549 cells by sulforhodamine B colorimetric method; assay type: functional; method in brief: as §2
NCI-H522 = test: Growth inhibition of human NCI-H522 cells by sulforhodamine B colorimetric method; assay type: functional; method in brief: as §2
NCI-H23 = test: Growth inhibition of human NCI-H23 cells by sulforhodamine B colorimetric method; assay type: functional; method in brief: as §2
NCI-H226 = test: Growth inhibition of human NCI-H226 cells by sulforhodamine B colorimetric method; assay type: functional; method in brief: as §2
HCT-116 = test: Growth inhibition of human HCT116 cells by sulforhodamine B colorimetric method; assay type: functional; method in brief: as §2
HT-29 = test: Growth inhibition of human HT-29 cells by sulforhodamine B colorimetric method; assay type: functional; method in brief: as §2
HCT-15 = test: Growth inhibition of human HCT15 cells by sulforhodamine B colorimetric method; assay type: functional; method in brief: as §2
[6] = Growth inhibition of human HCC2998 cells by sulforhodamine B colorimetric method; assay type: functional; details: HCC 2998; method in brief: as §2
KM12 = test: Growth inhibition of human KM12 cells by sulforhodamine B colorimetric method; assay type: functional; method in brief: as §2
SNB-78 = test: Growth inhibition of human SNB78 cells by sulforhodamine B colorimetric method; assay type: functional; method in brief: as §2
SNB-75 = test: Growth inhibition of human SNB75 cells by sulforhodamine B colorimetric method; assay type: functional; method in brief: as §2
SF-539 = test: Growth inhibition of human SF539 cells by sulforhodamine B colorimetric method; assay type: functional; method in brief: as §2
SF-295 = test: Growth inhibition of human SF295 cells by sulforhodamine B colorimetric method; assay type: functional; method in brief: as §2
U-251 = test: Growth inhibition of human U251 cells by sulforhodamine B colorimetric method; assay type: functional; method in brief: as §2
SF-268 = test: Growth inhibition of human SF268 cells by sulforhodamine B colorimetric method; assay type: functional; method in brief: as §2
MDA-MB-231 = test: Growth inhibition of human MDA-MB-231 cells by sulforhodamine B colorimetric method; assay type: functional; method in brief: as §2
MCF7 = test: Growth inhibition of human MCF7 cells by sulforhodamine B colorimetric method; assay type: functional; method in brief: as §2
[7] = Growth inhibition of human HBC5 cells by sulforhodamine B colorimetric method; assay type: functional; method in brief: as §2
[8] = Growth inhibition of human BSY1 cells by sulforhodamine B colorimetric method; assay type: functional; details: BSY-1; method in brief: as §2
[9] = Growth inhibition of human HBC4 cells by sulforhodamine B colorimetric method; assay type: functional; method in brief: as §2

Protein deacetylase HDAC6, sequence (Q9Z2V5 whole entry): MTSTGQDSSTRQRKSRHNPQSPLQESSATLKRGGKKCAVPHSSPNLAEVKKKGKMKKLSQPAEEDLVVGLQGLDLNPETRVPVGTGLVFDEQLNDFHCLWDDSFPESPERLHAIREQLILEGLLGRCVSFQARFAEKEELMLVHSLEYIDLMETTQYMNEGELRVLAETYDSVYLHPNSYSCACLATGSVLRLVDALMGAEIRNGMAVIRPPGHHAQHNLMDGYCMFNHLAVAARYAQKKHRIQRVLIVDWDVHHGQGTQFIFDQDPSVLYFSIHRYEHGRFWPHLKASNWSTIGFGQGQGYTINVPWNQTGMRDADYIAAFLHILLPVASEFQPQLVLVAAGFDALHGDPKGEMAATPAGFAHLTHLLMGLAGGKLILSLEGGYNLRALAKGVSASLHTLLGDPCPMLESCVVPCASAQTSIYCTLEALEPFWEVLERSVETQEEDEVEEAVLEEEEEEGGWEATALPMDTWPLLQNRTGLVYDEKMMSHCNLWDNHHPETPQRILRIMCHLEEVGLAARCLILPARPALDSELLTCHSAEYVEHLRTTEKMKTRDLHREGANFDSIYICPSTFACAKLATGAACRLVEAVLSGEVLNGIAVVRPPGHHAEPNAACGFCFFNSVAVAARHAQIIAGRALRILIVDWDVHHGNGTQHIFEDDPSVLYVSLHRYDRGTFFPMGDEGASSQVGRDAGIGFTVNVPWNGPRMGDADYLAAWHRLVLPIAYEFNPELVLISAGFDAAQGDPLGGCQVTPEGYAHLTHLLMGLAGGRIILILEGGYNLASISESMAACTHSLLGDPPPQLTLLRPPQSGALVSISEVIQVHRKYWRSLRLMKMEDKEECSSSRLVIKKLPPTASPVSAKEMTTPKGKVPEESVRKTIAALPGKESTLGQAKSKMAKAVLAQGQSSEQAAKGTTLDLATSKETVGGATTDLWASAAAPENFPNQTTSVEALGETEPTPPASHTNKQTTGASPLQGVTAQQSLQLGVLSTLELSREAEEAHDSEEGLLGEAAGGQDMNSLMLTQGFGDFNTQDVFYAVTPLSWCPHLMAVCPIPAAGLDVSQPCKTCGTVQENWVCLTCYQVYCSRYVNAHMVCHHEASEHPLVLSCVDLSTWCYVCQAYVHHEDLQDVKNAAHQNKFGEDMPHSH
Histone deacetylase 1 (Homo sapiens), sequence (Q13547 whole entry): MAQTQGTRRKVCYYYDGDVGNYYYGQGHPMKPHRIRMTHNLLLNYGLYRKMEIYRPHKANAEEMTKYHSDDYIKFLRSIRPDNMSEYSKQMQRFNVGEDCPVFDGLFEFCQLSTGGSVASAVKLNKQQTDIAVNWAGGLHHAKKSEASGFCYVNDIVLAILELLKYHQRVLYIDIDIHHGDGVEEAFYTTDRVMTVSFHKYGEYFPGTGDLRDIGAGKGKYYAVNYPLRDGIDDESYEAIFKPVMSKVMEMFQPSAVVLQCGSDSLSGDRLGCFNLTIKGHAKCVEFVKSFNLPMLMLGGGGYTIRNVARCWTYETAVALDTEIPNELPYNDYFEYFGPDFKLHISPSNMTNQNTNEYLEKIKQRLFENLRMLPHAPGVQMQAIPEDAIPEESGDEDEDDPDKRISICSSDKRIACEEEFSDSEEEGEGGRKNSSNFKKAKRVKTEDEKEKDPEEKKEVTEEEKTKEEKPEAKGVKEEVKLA

- IC50 (Histone deacetylase): 2.2 nM
SMILES: CCC(C)[C@H]1NC(=O)[C@H]2CSSCC/C=C/[C@H](CC(=O)N[C@H](C)C(=O)N2)OC(=O)C[C@@H]1O (stereo partly drawn) [spiruchostatin B]

- Ratio IC50 [1]: 320
- Ratio IC50 [2]: 3
- IC50 [3]: 240 nM
- GI50 (PC-3): 8.7 nM
- GI50 (DU-145): 4 nM
- GI50 (MKN-45): 9.6 nM
- GI50 (MKN-74): 2.9 nM
- GI50 (MKN-28): 9.5 nM
- GI50 (MKN-7): 5.8 nM
- GI50 (ACHN): 21 nM
- GI50 (SK-OV-3): 2.3 nM
- GI50 (OVCAR-5): 1.2 nM
- GI50 (OVCAR-8): 2.7 nM
- GI50 (OVCAR-4): 4.7 nM
- GI50 (OVCAR-3): 2.2 nM
- GI50 (NCI-H460): 2.8 nM
- GI50 (A549): 0.97 nM
- GI50 (NCI-H522): 0.39 nM
- GI50 (NCI-H23): 2.5 nM
- GI50 (NCI-H226): 4 nM
- GI50 (HCT-116): 1.3 nM
- GI50 (HT-29): 2.2 nM
- GI50 (HCT-15): 210 nM
- GI50 (U-251): 2.7 nM
- GI50 (MDA-MB-231): 1.7 nM
- GI50 (MCF7): 2.9 nM
SMILES: CC(C)[C@H]1NC(=O)[C@H]2CSSCC/C=C/[C@H](CC(=O)N[C@H](C(C)C)C(=O)N2)OC(=O)C[C@@H]1O [spiruchostatin D]
- GI50 (St-4): 16 nM
- GI50 [4]: 2 nM
- GI50 [5]: 5.9 nM
- GI50 (LOX IMVI): 1.8 nM
- GI50 (DMS-273): 5.1 nM
- GI50 (DMS-114): 3.6 nM
- GI50 [6]: 1.5 nM
- GI50 (KM12): 2.6 nM
- GI50 (SNB-78): 41 nM
- GI50 (SNB-75): 1.9 nM
- GI50 (SF-539): 0.58 nM
- GI50 (SF-295): 5.1 nM
- GI50 (SF-268): 3.5 nM
- GI50 [7]: 18 nM
- GI50 [8]: 5.2 nM
- GI50 [9]: 4.1 nM
